Source: ChEMBL document CHEMBL5661984, “Allosteric ligands for the pharmacologically dark receptors GPR68 and GPR65” (Nature, 2015)
The source made the active and inactive calls. The rule behind the calls is not given here.

Tests used:
[1] = Binding affinity to GPR68 H269F mutant expressed in human HEK293T cells assessed as cAMP production in presence of H+ proton by Split-luciferase based luminescence counter analysis; settings: condition central nervous system disease
Summary of the method: (§1)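 Proton concentration-response of GPR68 (wild type or E160A/K/Q, R189L/M, H269F mutants) in transiently transfected HEK293-T cells. Read-out: GloSensor cAMP, with luciferin loading 90 min at 37°C at pH 8.4. Run with and without increasing modulator concentrations; 20 min at room temperature before luminescence. Proton KA fixed to the proton EC50 without modulator. KB, τA, α, β fitted globally with an operational allosteric model. n=4.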

[2] = Binding affinity to GPR68 E160Q mutant expressed in human HEK293T cells assessed as cAMP production in presence of H+ proton by Split-luciferase based luminescence counter analysis; settings: condition central nervous system disease; summary of the method: as §1
[3] = Positive allosteric modulator activity at GPR68 E160K mutant expressed in human HEK293T cells assessed as cAMP production in presence of H+ proton by Split-luciferase based luminescence counter analysis (reference value: 6.70+/-0.08); type: cell-based; settings: HEK-293T; summary of the method: as §1
[4] = molecular target: C-X-C chemokine receptor type 4 (Homo sapiens) (UniProt P61073); assay: Antagonist activity against CXCR4 receptor (unknown origin) transfected in human HEK293T cells at 10 uM incubated for 15 mins in presence of AMD3100 by luminescence counter analysis; type: functional, cell-based
C-X-C chemokine receptor type 4 (Homo sapiens), sequence (P61073 whole entry): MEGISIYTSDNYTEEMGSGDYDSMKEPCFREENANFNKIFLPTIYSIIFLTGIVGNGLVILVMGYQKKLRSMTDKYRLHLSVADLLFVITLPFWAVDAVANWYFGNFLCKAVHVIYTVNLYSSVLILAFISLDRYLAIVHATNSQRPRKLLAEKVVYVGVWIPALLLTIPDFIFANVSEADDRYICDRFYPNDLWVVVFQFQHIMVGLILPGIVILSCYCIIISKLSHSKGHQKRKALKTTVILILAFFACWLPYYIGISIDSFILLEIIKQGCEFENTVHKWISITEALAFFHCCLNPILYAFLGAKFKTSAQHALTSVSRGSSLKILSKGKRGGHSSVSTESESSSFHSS
Summary of the method: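 HEK293-T cells transiently transfected with CXCR4 and the GloSensor cAMP reporter, plated in DMEM with 1% dialyzed FBS. Test compound at 10 μM in 20 mM HEPES/HBSS, pH 7.4, 15 min at room temperature. Agonist mode: luciferin (4 mM final) plus 200 nM isoproterenol added, 20 min. Antagonist mode: compound 10 min, then reference agonist at EC80 for 10 min, then luciferin/isoproterenol. Luminescence read. CXCL12 (1 or 3 μM) is the agonist control and AMD3100 (10 μM) the antagonist control. n=2.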

[5] = Positive allosteric modulator activity at GPR68 R189M mutant transfected in human HEK293T cells assessed as proton-mediated calcium release at 10 uM incubated for 10 mins by Fluo-4 Direct calcium dye based FLIPR assay (reference value: 6.77 +/- 0.01); type: cell-based; settings: HEK-293T
[6] = Positive allosteric modulator activity at GPR68 R189M mutant expressed in human HEK293T cells assessed as cAMP production in presence of H+ proton by Split-luciferase based luminescence counter analysis (reference value: 3.7 %); settings: HEK-293T, condition central nervous system disease; summary of the method: as §1
[7] = Positive allosteric modulator activity at GPR68 H269F mutant transfected in human HEK293T cells assessed as proton-mediated calcium release at 10 uM incubated for 10 mins by Fluo-4 Direct calcium dye based FLIPR assay (reference value: 1.57 +/- 0.01 %); settings: HEK-293T, condition central nervous system disease
[8] = Positive allosteric modulator activity at GPR68 E160K mutant expressed in human HEK293T cells assessed as cAMP production in presence of H+ proton by Split-luciferase based luminescence counter analysis (reference value: 24.6+/-2.7 %); settings: HEK-293T, condition central nervous system disease; summary of the method: as §1
[9] = molecular target: 5-hydroxytryptamine receptor 2B (Homo sapiens, UniProt P41595); assay: Antagonist activity against 5-HT2B […] receptor (unknown origin) transfected in human HEK293T cells assessed as inhibition constant incubated for 15 mins by luminescence counter analysis; type: functional, cell-based
5-hydroxytryptamine receptor 2B, sequence (P41595 whole entry): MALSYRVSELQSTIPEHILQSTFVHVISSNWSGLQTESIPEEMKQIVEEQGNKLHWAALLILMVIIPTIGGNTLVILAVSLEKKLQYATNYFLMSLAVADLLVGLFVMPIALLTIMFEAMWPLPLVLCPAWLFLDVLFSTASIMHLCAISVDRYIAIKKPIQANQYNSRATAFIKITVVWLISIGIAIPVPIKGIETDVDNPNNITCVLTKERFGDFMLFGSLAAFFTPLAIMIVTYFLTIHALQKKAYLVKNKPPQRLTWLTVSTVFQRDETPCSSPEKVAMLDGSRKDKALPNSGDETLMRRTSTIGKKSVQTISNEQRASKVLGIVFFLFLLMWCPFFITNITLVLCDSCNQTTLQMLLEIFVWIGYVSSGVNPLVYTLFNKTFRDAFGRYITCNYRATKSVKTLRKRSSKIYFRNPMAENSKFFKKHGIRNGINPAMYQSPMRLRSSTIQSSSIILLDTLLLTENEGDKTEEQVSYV

[10] = molecular target: T1, G-protein coupled receptor 68 (Homo sapiens, UniProt Q15743); assay: Positive allosteric modulator activity at GPR68 expressed in human HEK293T cells assessed as proton-mediated phosphatidylinositol hydrolysis on pH 8.4 at 10 uM incubated for 20 mins by TriLuxMicroBeta counter analysis; type: functional, cell-based; settings: filed as positive allosteric modulator
T1 sequence (Q15743 whole entry): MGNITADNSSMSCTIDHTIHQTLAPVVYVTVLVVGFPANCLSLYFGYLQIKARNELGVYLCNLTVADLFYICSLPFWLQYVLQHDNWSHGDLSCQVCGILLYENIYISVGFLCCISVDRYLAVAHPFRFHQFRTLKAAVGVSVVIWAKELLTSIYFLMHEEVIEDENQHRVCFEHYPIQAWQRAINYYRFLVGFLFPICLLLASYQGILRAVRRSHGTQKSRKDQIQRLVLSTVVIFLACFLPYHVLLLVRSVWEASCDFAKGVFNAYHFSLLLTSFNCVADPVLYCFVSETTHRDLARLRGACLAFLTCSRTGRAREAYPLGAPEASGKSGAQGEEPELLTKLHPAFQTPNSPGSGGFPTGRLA
Summary of the method: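 GPR68-transfected HEK293-T cells labeled overnight with 3H-inositol (1 μCi/well) in inositol-free DMEM with 5% dialyzed FBS. Treated for 20 min at pH 8.4 in HBSS with 10 mM HEPES, 10 mM MES and 20 mM LiCl, compound at 10 μM. Extracted with 50 mM ice-cold formic acid, 30 min at 4°C. Captured on YSi beads and counted (cpm/well). n=3. 4-parameter logistic fit.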

[11] = Toxicity in C57BL/6 mouse assessed as cued memory retrieval by Morris water maze test; settings: in vivo
[12] = Positive allosteric modulator activity at GPR68 E160A mutant expressed in human HEK293T cells assessed as cAMP production in presence of H+ proton by Split-luciferase based luminescence counter analysis (reference value: 6.6+/-0.3 %); settings: HEK-293T, condition central nervous system disease; summary of the method: as §1
[13] = Positive allosteric modulator activity at GPR68 R189L mutant transfected in human HEK293T cells assessed as proton-mediated calcium release at 10 uM incubated for 10 mins by Fluo-4 Direct calcium dye based FLIPR assay (reference value: 6.85 +/- 0.02); type: cell-based; settings: HEK-293T
[14] = Positive allosteric modulator activity at GPR68 E160Q mutant expressed in human HEK293T cells assessed as cAMP production in presence of H+ proton by Split-luciferase based luminescence counter analysis (reference value: 17.0+/-1.5 %); settings: HEK-293T, condition central nervous system disease; summary of the method: as §1
[15] = Positive allosteric modulator activity at GPR68 H269F mutant expressed in human HEK293T cells assessed as cAMP production in presence of H+ proton by Split-luciferase based luminescence counter analysis (reference value: 17.7+/-0.8 %); settings: HEK-293T, condition central nervous system disease; summary of the method: as §1
[16] = Binding affinity to GPR68 E160K mutant expressed in human HEK293T cells assessed as cAMP production in presence of H+ proton by Split-luciferase based luminescence counter analysis; settings: condition central nervous system disease; summary of the method: as §1
[17] = molecular target: T1, G-protein coupled receptor 68; assay: Positive allosteric modulator activity at GPR68 expressed in human HEK293T cells assessed as proton-mediated calcium release at 10 uM incubated for 10 mins by Fluo-4 Direct calcium dye based FLIPR assay (reference value: 1.30 %); type: functional, cell-based
[18] = Positive allosteric modulator activity at GPR68 R189L mutant expressed in human HEK293T cells assessed as cAMP production in presence of H+ proton by Split-luciferase based luminescence counter analysis (reference value: 1.4 %); settings: HEK-293T, condition central nervous system disease; summary of the method: as §1
[19] = molecular target: T1, G-protein coupled receptor 68; assay: Positive allosteric modulator activity at HA-tagged GPR68 expressed in human HEK293T cells assessed as activation of p42/p44 MAP kinase at pH 7.4 by immunoblotting analysis; type: cell-based; settings: filed as positive allosteric modulator
Summary of the method: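 HEK293 cells stably expressing N-terminal HA-tagged human GPR68 (vector-only line as control), selected with 250 μg/ml G418. Confluent cells were switched to Hams-F12 at pH 8.0 or 7.4 for 1 h, then given vehicle or 50 μM compound for 10 min. Lysate immunoblots were probed for HA, total VASP, p-p42/p44 and β-actin, read with infrared-fluorophore secondaries.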

[20] = Positive allosteric modulator activity at GPR68 R189L mutant transfected in human HEK293T cells assessed as proton-mediated calcium release at 10 uM incubated for 10 mins by Fluo-4 Direct calcium dye based FLIPR assay (reference value: 1.42 +/- 0.01 %); settings: HEK-293T, condition central nervous system disease
[21] = Positive allosteric modulator activity at GPR68 E160K mutant transfected in human HEK293T cells assessed as proton-mediated calcium release at 10 uM incubated for 10 mins by Fluo-4 Direct calcium dye based FLIPR assay (reference value: 6.79 +/- 0.02); type: cell-based; settings: HEK-293T

Q: What does the source list for `Nc1nc(NCc2ccccc2)nc(-c2ccccc2CO)n1` [Ogerin]?
A: pKb [1]: 4.33; pKb [2]: 4.9; EC50 [3]: 0.0776 µM; Activity [4]: inactive; EC50 [5]: 0.155 µM; Emax [6]: 10%; Emax at 10 µM [7]: 1.56%; Emax [8]: 42.6%; Ki [9]: 0.736 µM; Activity [10]: Active; Activity [11]: Non-Toxic; Emax [12]: 11.7%; EC50 [13]: 0.0871 µM; Emax [14]: 27.5%; Emax [15]: 45.1%; pKb [16]: 4.98; Emax [17]: 1.07%; Emax [18]: 5.3%; Activity [19]: Active; Emax at 10 µM [20]: 1.35%; EC50 [21]: 0.151 µM
